Screens (PubChem BioAssay)
Hits are enriched below; roughly 2.3% of the tested compounds scored in any of these assays.
MT1-MMP act inh: MT1-MMP (human) activation inhibition; HT1080 RFP-PRO-GFP cells, GFP/RFP ratio fluorescence, overnight; percent of plate control window, DMSO zero; GFP/RFP ratio change, % at 20 µM; 0.061% of 360,000 active; AID 651647;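 active means GFP/RFP ratio change of at least 30% with cell ATP level not reduced by more than half and red fluorescence within 50% of control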
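Test system: HT1080 cells expressing an RFP-PRO-GFP fluorescent reporter construct / Compound dosing: single-point 20 µM compound, 1% DMSO / Schedule: cells overnight before dosing, compound overnight, 37 °C, 5% CO2 / Evaluation: GFP/RFP fluorescence ratio / Control set: DMSO and RFP-L50D-GFP cell wells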
SKN-1 inh: inhibitors of C. elegans SKN-1; C. elegans VP596 Pgst-4::GFP/RFP ratio, acrylamide-induced, 24 h; inhibition, % at 21.8 µM; 0.49% of 360,000 active; AID 624304;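 active means interference check ratio from 0.5 to 1.5 plus GFP to RFP signal ratio inhibition reaching or exceeding a fixed threshold, cut at about 30% in these data, passing the limit was not always enough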
MPTP block: blocks calcium-induced mitochondrial swelling; isolated mouse mitochondria, Ca2+ swelling absorbance, 30 min; inhibition, % at 10 µM; 1.4% of 360,000 active;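 active means inhibition of 50% or more, scaled per plate between neutral and stimulator controls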;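 further: 0% = DMSO wells given calcium and 100% = 1 mM EGTA wells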
ATG4B inhibitor: ATG4B (human) cysteine protease inhibition; Q9Y4P1; ATG4B cleavage of LC3-PLA2, NBD-HPC fluorescence, 1 h; inhibition, % at 8.33 µM; 0.51% of 340,000 active; AID 504462; in the data active means inhibition above about 40%
Target sequence (Q9Y4P1 whole entry, looked up): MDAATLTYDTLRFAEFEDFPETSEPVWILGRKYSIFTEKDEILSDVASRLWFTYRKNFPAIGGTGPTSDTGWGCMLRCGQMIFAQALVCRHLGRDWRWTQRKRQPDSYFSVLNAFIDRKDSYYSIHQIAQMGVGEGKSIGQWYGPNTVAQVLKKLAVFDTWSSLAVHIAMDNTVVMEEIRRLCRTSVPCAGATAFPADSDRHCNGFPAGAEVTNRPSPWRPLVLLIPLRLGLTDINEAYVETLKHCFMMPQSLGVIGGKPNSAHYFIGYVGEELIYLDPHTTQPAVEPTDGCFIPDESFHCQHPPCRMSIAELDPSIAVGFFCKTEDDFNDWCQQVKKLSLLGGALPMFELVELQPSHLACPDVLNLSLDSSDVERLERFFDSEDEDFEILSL
Starred values were filed as active, the others as inactive.

How did N#Cc1nc(N2CCOCC2)nc(N2CCOCC2)n1 do in these assays?
MT1-MMP act inh: 1.9; SKN-1 inh: 36.1*; MPTP block: 0.4; ATG4B inhibitor: 4.5

Results for Cc1cc(C)n(-c2c(F)c(F)c(CN3CCOCC3)c(F)c2F)n1 ?
MT1-MMP act inh: 1.8; SKN-1 inh: 2.2; MPTP block: 1.6; ATG4B inhibitor: -6.7

How did CCOc1ccc(NC(=O)CN(C)C(=O)CC(NC(=O)c2ccccc2)c2ccccc2)cc1OCC (stereo not drawn) do in these assays?
MT1-MMP act inh: 3.6; SKN-1 inh: 24.6; MPTP block: -0.4; ATG4B inhibitor: -4.4

What do the screens show for `O=Cc1cc(N=Nc2cccc(C(=O)O)c2)ccc1O`?
MT1-MMP act inh: 4.9; SKN-1 inh: 3.3; MPTP block: 1.4; ATG4B inhibitor: 6.8

Results for CSc1ccc(Cl)c(C(=O)OCC(=O)NCc2ccco2)c1 ?
MT1-MMP act inh: -2.5; SKN-1 inh: 0.7; MPTP block: 2.0; ATG4B inhibitor: -11.7

Results for O=C(c1ccc(Br)cc1)c1cc([N+](=O)[O-])ccc1N1CCOCC1 ?
MT1-MMP act inh: 0.5; SKN-1 inh: 65.2*; MPTP block: 1.6; ATG4B inhibitor: -13.1

Results for Cc1ccccc1OCCn1cc(C(=S)N2CCCC2)c2ccccc21 ?
MT1-MMP act inh: -0.7; SKN-1 inh: 11.8; MPTP block: 0.3; ATG4B inhibitor: 2.7

How did Cc1ccc2sc(NC(=O)c3cccc(N4C(=O)CCC4=O)c3)nc2c1C do in these assays?
MT1-MMP act inh: -1.5; SKN-1 inh: 37.5*; MPTP block: -1.1; ATG4B inhibitor: 13.0

What do the screens show for `Cn1/c(=N/N=C/c2ccccn2)sc2ccccc21`?
MT1-MMP act inh: 3.0; SKN-1 inh: 42.1*; MPTP block: 0.0; ATG4B inhibitor: -7.1

What do the screens show for `CCCN1C2CCCC1CC(NC(=O)c1ccc(F)cc1)C2` (stereo not drawn)?
MT1-MMP act inh: 0.3; SKN-1 inh: 56.3*; MPTP block: -0.9; ATG4B inhibitor: -1.2

Results for OCc1cccc(-c2csc(C(O)(c3ccccc3)C(F)(F)F)n2)c1 (stereo not drawn) ?
MT1-MMP act inh: 1.3; SKN-1 inh: 35.0*; MPTP block: 3.0

How did C=CCNc1ncnc2sc(SC)nc12 do in these assays?
MT1-MMP act inh: -3.1; SKN-1 inh: 49.8*; MPTP block: -0.3; ATG4B inhibitor: -5.8

How did CCn1c(CSc2ncn[nH]2)nc2cc(C(=O)O)ccc21 do in these assays?
MT1-MMP act inh: 1.6; SKN-1 inh: 16.7; MPTP block: -1.1; ATG4B inhibitor: -7.6

How did CCCSc1ccc2nc(-c3ccccc3)cn2c1 do in these assays?
MT1-MMP act inh: 1.3; SKN-1 inh: 50.0*; MPTP block: -0.3; ATG4B inhibitor: 5.5

Results for FCCCOc1ccc(-c2nccc(-c3ccc(F)cc3)n2)cc1 ?
MT1-MMP act inh: -0.9; SKN-1 inh: 22.4; MPTP block: 13.4; ATG4B inhibitor: -1.2

Results for Cc1cccc(NC(=O)c2ccc3c(c2)C(=O)N(c2ccccc2C)C3=O)n1 ?
MT1-MMP act inh: -1.5; SKN-1 inh: 43.0*; MPTP block: -0.9; ATG4B inhibitor: 4.4

Results for Cc1oncc1-c1csc(-c2ccccc2Cl)n1 ?
MT1-MMP act inh: -0.1; SKN-1 inh: 44.7*; MPTP block: -0.1; ATG4B inhibitor: -1.1

What do the screens show for `CC(C)NC(NC(=O)/C=C/c1ccccc1)C(Cl)(Cl)Cl` (stereo not drawn)?
MT1-MMP act inh: -0.1; SKN-1 inh: 3.4; MPTP block: -1.3; ATG4B inhibitor: 6.4

Results for CCOC(=O)C1=CNS(=O)(=O)NC1c1ccccc1 (stereo not drawn) ?
MT1-MMP act inh: -2.6; SKN-1 inh: -15.1; MPTP block: -2.2; ATG4B inhibitor: -1.8

What do the screens show for `NC(=O)c1ccc(-c2noc(-c3ccccc3F)n2)cc1`?
MT1-MMP act inh: 0.1; SKN-1 inh: 1.8; MPTP block: -1.2; ATG4B inhibitor: 15.4

Results for Clc1ccc2c(-c3ccccc3)nc(-c3cccs3)nc2c1 ?
MT1-MMP act inh: 4.1; SKN-1 inh: 7.4; MPTP block: 1.9

Results for Cc1cc2cc(CNC(=O)c3ccc(S(=O)(=O)N(C)C)cc3)ccc2n1C ?
MT1-MMP act inh: 31.7; SKN-1 inh: 44.5*; MPTP block: 1.2; ATG4B inhibitor: 2.1

How did Brc1ccc(OCc2cn3ccccc3n2)cc1 do in these assays?
MT1-MMP act inh: 4.8; SKN-1 inh: 47.7*; MPTP block: 1.2; ATG4B inhibitor: 5.2

What do the screens show for `Cc1ccc(NC(=O)COc2ccc(Br)cc2CO)cc1S(=O)(=O)N1CCOCC1`?
MT1-MMP act inh: 1.8; SKN-1 inh: 41.2*; MPTP block: -0.2; ATG4B inhibitor: -17.0

Results for CCOC(=O)CC1COCCN1C(=O)c1cc(COc2ccc(F)cc2Cl)on1 (stereo not drawn) ?
MT1-MMP act inh: 1.4; SKN-1 inh: 18.1; MPTP block: -0.3; ATG4B inhibitor: 26.1

What do the screens show for `CCOC(=O)C1CCN(C(=O)c2cc3cc4ccc(OC)cc4nc3o2)CC1`?
MT1-MMP act inh: 5.9; SKN-1 inh: 3.4; MPTP block: -0.9; ATG4B inhibitor: -10.2

How did O=C(NCCOc1ccc(Cl)cc1)c1ccc2ccccc2n1 do in these assays?
MT1-MMP act inh: -2.5; SKN-1 inh: 39.4*; MPTP block: -2.1; ATG4B inhibitor: -9.2

What do the screens show for `Cc1ccccc1CS(=O)(=O)c1nnc([C@H](Cc2ccccc2)NC(=O)OC(C)(C)C)o1`?
MT1-MMP act inh: 13.5; SKN-1 inh: -4.5; MPTP block: -1.6; ATG4B inhibitor: -3.4

Results for O=C(NCc1cccnc1)Nc1cccc(C(F)(F)F)c1 ?
MT1-MMP act inh: 0.7; SKN-1 inh: -5.7; MPTP block: 0.7; ATG4B inhibitor: -5.0

How did OC(CN1CCN(C(c2ccccc2)c2ccccc2)CC1)c1ccc(Br)cc1 (stereo not drawn) do in these assays?
MT1-MMP act inh: -5.2; SKN-1 inh: 11.6; MPTP block: 0.8; ATG4B inhibitor: 6.5

How did Cc1ccc(-c2nc(=S)c3c(n2CCN2CCOCC2)CC(C)(C)OC3)cc1 do in these assays?
MT1-MMP act inh: -5.7; SKN-1 inh: 35.7*; MPTP block: 0.4; ATG4B inhibitor: -5.8

What do the screens show for `c1ccc(N2CCN(c3cnc4ccccc4n3)CC2)cc1`?
MT1-MMP act inh: -1.2; SKN-1 inh: 47.0*; MPTP block: -8.0; ATG4B inhibitor: 0.1

What do the screens show for `Cc1ccc2nc(-c3ccc(N)cc3)sc2c1`?
MT1-MMP act inh: -3.3; SKN-1 inh: 42.3*; MPTP block: 3.4; ATG4B inhibitor: -10.0

How did Clc1ccccc1-c1ncc(-c2ccccc2)o1 do in these assays?
MT1-MMP act inh: 0.5; SKN-1 inh: 41.8*; MPTP block: 1.4; ATG4B inhibitor: 2.4

How did CNC(=O)Nc1cccc(C(F)(F)F)c1 do in these assays?
MT1-MMP act inh: -3.7; SKN-1 inh: 12.9; MPTP block: 4.9; ATG4B inhibitor: -8.9

Results for Cc1nc(C)c(-c2csc(Nc3ccc(Cl)cn3)n2)s1 ?
MT1-MMP act inh: 2.4; SKN-1 inh: 30.9; MPTP block: 1.6

Results for O=C(/C=C/c1ccco1)N1CCc2ccccc21 ?
MT1-MMP act inh: -6.2; SKN-1 inh: 58.2*; MPTP block: 0.1; ATG4B inhibitor: 7.5
